Sampled rows, rich in hits. Any-hit rate of the full collection: about 2.3%.
TRPC4 potent = allosteric potentiators of mouse TRPC4 channel | Q9QUQ5 | HEK293 TRPC4beta/mu-opioid, DAMGO EC20, Fluo-4 Ca2+ flux; stronger effect = higher value | B-score at 10 µM | 310,000 compounds, 0.42% hits | AID 2227;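 active = B-score of calcium response area above 5 SD of library B-scores, with initial fluorescence ratio within 5 SD of library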;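 note: B-score of integrated fluorescence ratio over time as area under calcium response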
TRPC6 inhibitor = blocks the mouse TRPC6 cation channel; 310,000 compounds, 1.1% hits; Q61143; B-score at 10 µM; HEK293-TRPC6, membrane potential dye, ACh-evoked depolarization; stronger effect = lower value;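 active = B-score under library mean minus 3 SD, initial fluorescence not abnormally high, positive integrated signal ratio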;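 note: B-score derived from integrated fluorescence ratio over the kinetic read; more negative B-score means stronger inhibition of depolarization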
TRPC4 inh = inhibitors of mouse TRPC4 channel; AID 2247; HEK293 TRPC4beta/mu-opioid, DAMGO-evoked Fluo4 calcium flux; stronger effect = lower value; Q9QUQ5; B-score at 10 µM; 300,000 compounds, 0.39% hits;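 active = B-score over 3 SD under the library average, no early fluorescence shift, positive overall ratio signal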
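System: stable TRPC4beta/mu-opioid receptor HEK293 cells; Dosing: single-point compound dosing; Measured by: Fluo4 Ca2+ flux fluorescence; Read-out basis: per-well B score of integrated baseline-normalized Fluo4 ratio.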
TRPC6 activator = activates the mouse TRPC6 cation channel; B-score at 10 µM; 310,000 compounds, 0.13% hits; HEK293-TRPC6 membrane potential dye fluorescence; stronger effect = higher value;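 active = B-score of the integrated fluorescence ratio above library mean plus 3 SD, and starting fluorescence ratio within library mean plus 5 SD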;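 note: higher score means more depolarization so channel activation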
TRPC4 act = TRPC4 (mouse) channel activation; Q9QUQ5; HEK293 TRPC4beta/mu-opioid, Fluo4 calcium fluorescence; stronger effect = higher value; B-score at 10 µM; 310,000 compounds, 0.49% hits;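 active = B-score above 5 SD of library B-scores, and initial fluorescence ratio not above library mean plus 5 SD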;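 note: positive B-score marks a calcium rise read as TRPC4 activation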
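Incubation: 45 min room-temperature Fluo4 loading, 110 s read / System: HEK293 cells stably co-expressing mouse TRPC4beta and mu-opioid receptor / Signal: Fluo4 fluorescence, kinetic / Control set: buffer (low) and maximal DAMGO (high) / Measure: integrated baseline-normalised fluorescence ratio, converted to per-well B score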
* = called active by the depositor; i = inactive.

SMILES	TRPC4 potent	TRPC6 inhibitor	TRPC4 inh	TRPC6 activator	TRPC4 act
c1ccc(Cc2c[nH]c3ccccc23)cc1	i	i	-5*	i	i
Cc1ccc(Cn2c(CN(C)Cc3ccccc3)nc3c2c(=O)n(C)c(=O)n3C)cc1	10*	i	i	i	i
CC(=O)Oc1c(C)cc(O)c2ccccc12	17*	i	i	i	i
O=C(CSc1nnc(-c2ccc(Cl)cc2Cl)n1C1CCCCC1)N1CCCC1	i	i	-6*	i	i
CC1Cc2ccccc2N1C(=O)CSc1nc2c(c(=O)n(C)c(=O)n2C)n1Cc1ccccc1 (stereo not given)	13*	i	-7*	i	245*
N=C1SCC(=O)N1c1ccc(Cl)cc1	i	i	i	i	i
CCOC(=O)c1cnc2c(C)c(Cl)ccc2c1NCCCN1CCOCC1	i	i	i	i	i
CN(C)C(CNC(=O)CCc1nc2ccccc2s1)c1ccccc1 (stereo not given)	i	i	-7*	i	i
CN(C)CCNc1nc2c(c(=O)[nH]c(=O)n2C)n1CC(O)COc1ccc(Cl)cc1 (stereo not given)	i	i	i	i	i
CCOc1cc(/C=C2/NC(=O)NC2=O)cc(Br)c1OCc1ccc(C(=O)O)cc1	i	i	i	i	i
NCCCCCCNS(=O)(=O)c1cccc2c(Cl)cccc12	i	i	i	i	95*
Cc1ccc2[nH]c(C(=O)NN=C3CCCCC3)c(-c3ccccc3)c2c1	10*	i	i	i	i
Cc1ccccc1N(C(=O)c1snc(C(N)=O)c1N)C(C(=O)NCC1CCCO1)c1ccc(F)cc1 (stereo not given)	i	i	-6*	i	i
O=C(O)c1cc(-c2ccc(/C=c3\sc4nc5ccc(Br)cc5n4c3=O)o2)ccc1Cl	i	i	i	40*	i
C#CCCOC(=O)N1C2=NC(C(=O)OC)=C(C(=O)OC)[C@@H]3N(Cc4ccccc4)c4ccccc4[C@]23C[C@H]1C(=O)OC	10*	i	i	i	i
CCCn1c(=O)c2sccc2n2c(CCCC(=O)NC3CCN(Cc4ccccc4)CC3)nnc12	16*	i	i	i	i
CC1CN(C(=O)CCC(=O)N2CCN(c3cccc(C(F)(F)F)c3)CC2)c2ccccc2O1 (stereo not given)	i	i	i	i	i
Cc1ccc(-n2c(SCC(=O)O)nc3sc4c(c3c2=O)C(C)CCC4)cc1 (stereo not given)	11*	i	i	i	i
CSc1ncccc1C(=O)N1CCCC(N2CCN(c3ccccc3F)CC2)C1 (stereo not given)	i	i	i	i	i
COc1ccc(C(CNC(=O)C2CCN(S(=O)(=O)c3ccc(F)cc3)CC2)N(C)C)cc1 (stereo not given)	i	i	i	i	137*
CCc1ccc(OCc2ccc(C(=O)NCc3ccccn3)o2)cc1	25*	i	i	i	i
CCN(C(=O)COC(=O)C1CCN(S(=O)(=O)c2c(Cl)cccc2Cl)CC1)C1CCCCC1	i	i	i	i	i
Cc1cc(NC(=O)CSCC(=O)Nc2ccc(Cl)c(C(F)(F)F)c2)no1	i	i	-5*	i	i
Cc1nc2cc(C(F)(F)F)ccc2n1C1CCN(CC(=O)N2CCCC2)CC1	i	i	i	i	i
O=C1c2ccccc2C(=O)N1CSc1ncccn1	i	i	i	i	i
SMILES	TRPC4 potent	TRPC6 inhibitor	TRPC4 inh	TRPC6 activator	TRPC4 act
C/C(Cc1ccccc1)=N\NC(=O)CNC(=O)COc1cccc(C)c1	i	i	i	i	80*
Cn1c(=O)c2c(nc(N3CCCCCC3)n2CC(O)COc2ccccc2)n(C)c1=O (stereo not given)	i	i	i	i	i
Cc1ccccc1C(=O)NC1CCN(CC(=O)N2CCCCC2C)CC1 (stereo not given)	i	i	i	i	i
Cc1ccc(CNC(=O)C2CCCN(Cc3cnn(-c4ccccc4)c3-n3cccc3)C2)cc1 (stereo not given)	i	i	i	i	95*
COCCn1c(SCc2nc3ccccc3c(=O)[nH]2)nc2ccccc2c1=O	i	i	i	i	i
CN(CC(=O)NCc1ccc(F)cc1)CC(=O)Nc1ccc(Cl)c(C(F)(F)F)c1	i	i	i	i	i
Cn1c(SCCOc2ccccc2F)nc2ccccc2c1=O	16*	i	i	i	i
CC1=C(C(N)=O)C(c2cccs2)NC(=O)N1 (stereo not given)	i	i	i	i	i
CC1CCCC(NC(=O)CCC(=O)N2CCOc3ccccc32)C1C (stereo not given)	i	i	i	i	i
Cc1ccc(N(C(=O)c2csnn2)C(C(=O)NC(C)(C)C)c2cccnc2)cc1 (stereo not given)	i	i	i	i	i
OCCNCc1cccc(OCc2ccc(Cl)cc2)c1	i	i	i	i	i
NNC(=O)c1cc2sccc2s1	i	i	i	i	i
c1cc2c(cc1C1CCCCC1)c1c3n2CCN=C3CCC1	i	i	i	i	i
CCNc1nc(SCC(=O)Nc2ccc(Cl)c(Cl)c2)nc(N2CCOCC2)n1	i	i	i	i	i
CCc1ccc2[nH]c(=O)c(CN(Cc3nnnn3C3CCCC3)C3CCCCC3)cc2c1	10*	i	i	i	i
CCN(CC)c1ncnc2scc(C3COc4ccccc4O3)c12 (stereo not given)	i	i	-7*	i	i
Cc1nnc(SCC(=O)NC2CC2)s1	i	i	i	i	i
CCOc1ccc(-n2cc(-c3ccccc3)c3c(N4CCOCC4)ncnc32)cc1	16*	i	i	i	i
Cc1ccnc(NC(=O)c2ccc3c(c2)S(=O)(=O)c2ccccc2C3=O)c1	i	i	i	i	i
CCN1CCCC1CNC(=O)c1csc2c1CCCC2 (stereo not given)	i	i	i	i	79*
C=CCNC(=S)N1CCN(c2ncc(C(F)(F)F)cc2Cl)CC1	11*	i	i	i	i
O=C(/C=C/c1cccc(Br)c1)N1CCN(c2ccccn2)CC1	i	i	i	i	i
O=C(Nc1cccc([N+](=O)[O-])c1)c1ccc(N2CCCC2=O)cc1	i	i	i	i	i
COC(=O)CSc1nc2cc(OC)ccc2n1C	i	i	i	i	i
CS(=O)(=O)Nc1nc2n(n1)C(c1ccccc1)CC(c1ccccc1)N2 (stereo not given)	i	i	-6*	i	i
CCCN(CCC)CCNC(=O)c1cc2c(=O)n(C)c3ccccc3c2n1C	13*	i	i	i	i
CCn1c(-c2ccccc2)csc1=Nc1ccc(O)cc1	i	i	-5*	i	i

Source: PubChem (Johns Hopkins Ion Channel Center)
